# Most compounds without a hit are left out; they make up all but 6.4% or so of the library.
# H69AR inhibit: growth inhibitors of human H69AR lung tumor cells; H69AR lung tumor viability, ATP luminescence, 72 h; hits give low values; viability, % at 10 µM; actives 6% (n = 85,000); AID 598;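 active = viability at or below 40%; inactive = viability above 40%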;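 note: multidrug resistant small cell line overexpressing MRP-1 efflux transporter; 100% = mean luminescence of untreated control wells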
# Ecoli WT expand: blocks growth of wild type E. coli BW25113. OD600 absorbance. growth inhibition, % at 100 µM. actives 0.15% (n = 98,000). AID 710;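 active = growth inhibition above about 50% at one test dose, limit read from the data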;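 note: growth measured after 20 h incubation at 37 °C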
# Fibroblast inh: blocks proliferation of human lung fibroblasts; LL 47 human lung fibroblast viability, ATP luminescence; hits give low values; viability, % at 10 µM; actives 1.1% (n = 85,000);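 active = viability at or below 50% in the single dose screen; inactive = viability above 50%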;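 note: compound exposure lasted 72 h before the ATP readout; 100% = median luminescence of untreated cell-only wells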
#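 Material: Human LL 47 lung fibroblast cells | Input: 1,150 cells/well | Buffer or medium: IMEM plus 15% FBS | Compound dosing: 0.1% DMSO in all compound wells | Times: Overnight cell rest, 72 h compound treatment at 37 °C | Signal: CellTiter-Glo luminescence measuring cellular ATP | Measure: % viability versus median cells-only luminescence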
# HUVEC prolif 384: inhibitors of human endothelial cell proliferation; HUVEC proliferation, CellTiter-Glo luminescence, 72 h; hits give low values; viability, % at 10 µM (by protocol); actives 1.1% (n = 86,000);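 active = viability at or below 30%; inactive = viability above 30%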;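 note: 100% = median luminescence of DMSO-only cell control wells on each plate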
# tolC growth inh: growth inhibitors of E. coli BW25113 tolC mutant. OD615. growth inhibition, % at 10 µM (by protocol). actives 2.2% (n = 65,000). AID 573;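 active = growth inhibition at or above a cutoff equal to the mean over every tested compound plus 3 SD, cut at about 60% in these data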;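 note: growth measured after 20 h incubation at 37 °C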
#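 System: E. coli ΔtolC::kan strain BW25113; Buffer or medium: LB broth supplemented with 50 µg/mL kanamycin; Compound: 10 µM final, single dose; Incubation: bacterial growth with compound for 20 h at 37 °C; Signal: A615 absorbance measurement; Evaluation: growth inhibition in percent.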
# Jurkat tox 60K: cytotoxic compounds reducing Jurkat cell viability; Jurkat E6.1 viability, ATP luminescence, 48 h; inhibition, % at 4 µM; actives 1.2% (n = 56,000);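 active = inhibition above the mean inhibition of all tested compounds plus 3 SD, cut at about 28% in these data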
# * = called active by the depositor; . = no result given.
SMILES,H69AR inhibit,Ecoli WT expand,Fibroblast inh,HUVEC prolif 384,tolC growth inh,Jurkat tox 60K
COc1cc2c(cc1OC)C(c1ccc(-c3ccc(Cl)c(Cl)c3)o1)=NCC2,19.2*,-6.0,71.1,64.8,.,.
COC(=O)C1=C(N)Oc2cc(C)n(Cc3ccco3)c(=O)c2C1c1cccc(Cl)c1 (stereo not drawn),94.6,-17.0,99.5,107.6,67.5*,0.5
CCOC(=O)C1=C(C)C(c2ccccc2)NC(=S)N1 (stereo not drawn),.,2.0,.,.,.,.
Cc1ccc(-n2c(C)cc(C(=O)CSc3n[nH]c(N)n3)c2C)cc1,31.8*,4.0,88.5,89.2,.,.
CC(=O)Cc1nsc(NC(=O)c2cccs2)n1,92.1,-13.0,97.4,99.7,.,.
CCCc1nc(SC2CCCC2)c2c(=O)n(C)c(=O)n(C)c2n1,88.4,-2.0,90.3,66.5,84.0*,-3.4
COc1ccc(-c2cc3nc4c(c(N5CCC6(CC5)OCCO6)n3n2)CCCC4)cc1,53.3,.,81.4,84.6,64.7*,3.9
CCOc1cc2[nH]c(=O)n(Cc3cccc(OC)c3)c(=O)c2cc1OCC,20.9*,-4.0,95.0,101.0,3.8,5.9
Cc1cc2cc(CNC(=O)Cc3cccs3)ccc2n1C,37.6*,.,107.3,60.7,7.2,-7.9
Cn1c(CCN2CCCCC2)nc2cc(NS(=O)(=O)c3ccc(Cl)cc3)ccc21,9.8*,4.0,100.0,104.1,4.1,3.4
CCc1ccc(-c2nc(CN3CCC(C(=O)N4CCN(c5ccccn5)CC4)CC3)c(C)o2)cc1,38.7*,15.0,95.5,31.3,9.3,21.0
COc1ccc(C2C(C#N)=C(N)Oc3cc(C)[nH]c(=O)c32)c(OC)c1OC (stereo not drawn),97.4,2.0,106.8,91.3,.,.
CC(C)Cc1nc2oc3c(NCC4CCCO4)ncnc3c2c2c1CCC2 (stereo not drawn),32.8*,1.0,85.0,52.7,.,2.1
CCN1CCN(C(=O)C2CCN(Cc3nc(-c4ccc(Cl)cc4)oc3C)CC2)CC1,106.3,.,87.5,81.8,-9.6,0.0
Cc1csc(NC(=O)c2nc(-c3ccccc3)n(-c3ccccc3)n2)n1,26.1*,-6.0,.,102.5,1.0,-2.6
O=c1c([N+](=O)[O-])c(NC2CCCCC2)c2ccccc2n1-c1ccccc1,73.0,.,92.6,84.9,.,.
CCC(=O)Nc1ccc(S(=O)(=O)N2CCN(c3ccc(F)cc3)CC2)cc1,48.0,-6.0,70.3,40.0,.,.
Cc1ccc(C)c(N2CCN(C(=O)COc3cc(=O)n(C)c4ccccc34)CC2)c1,65.3,0.0,106.6,94.6,12.5,10.6
OC1CCCN(Cc2ccc3ccc4cccc5ccc2c3c45)C1 (stereo not drawn),44.7,38.0,48.5*,2.4*,.,.
CCOC(=O)c1[nH]c(C)c(C(=O)OC(C)C(=O)Nc2ncc(Cl)cc2Cl)c1C (stereo not drawn),25.7*,-7.0,95.9,78.7,.,.
C=CCSc1nc(=O)n2cccc(C)c2n1,.,-11.0,.,.,.,.
CN1CCN(C2=C(Cl)C(=O)C(c3cnc(N4CCCCC4)s3)=C(Cl)C2=O)CC1,1.6*,.,5.8*,69.5,.,.
COC(=O)c1ccccc1NC(=O)CSc1nnnn1C1CCCCC1,66.2,-2.0,98.6,101.9,48.7,0.9
O=C1c2[nH]nc(-c3ccccc3O)c2C(c2cccc(Cl)c2)N1Cc1ccco1 (stereo not drawn),0.8*,-3.0,87.7,4.9*,100.0*,17.3
O=C(NCc1ccco1)c1sc(=S)n2c1[nH]c(=O)c1ccccc12,88.0,11.0,102.4,92.5,99.7*,.
SMILES,H69AR inhibit,Ecoli WT expand,Fibroblast inh,HUVEC prolif 384,tolC growth inh,Jurkat tox 60K
COc1ccc(OC)c(C2=Nn3c(nnc3-c3cc(OC)c(OC)c(OC)c3)SC2)c1,58.1,-1.0,78.5,68.3,13.6,3.6
CCN(CC(=O)NCc1ccc(F)cc1)CC(O)COCc1cccc(OC)c1 (stereo not drawn),78.9,-5.0,.,80.7,-8.8,-0.5
Cc1cccc(C)c1NC(=O)CSCC(=O)c1ccc(O)c(O)c1,18.3*,4.0,78.8,63.4,19.4,.
COC(=O)c1oc2c(c1C)C1(CCC2)SCCS1,36.8*,3.0,87.2,87.7,18.7,4.4
CCOCCCNC(=O)C1CCN(S(=O)(=O)c2c(C)noc2/C=C\c2ccc(OC)cc2)CC1,37.1*,.,93.8,79.9,-8.9,2.0
Cc1ccc(-c2noc(CCC(=O)NCCCN3CCN(c4cccc(Cl)c4)CC3)n2)cc1,36.9*,-1.0,56.6,23.1*,36.1,1.4
Cn1c(SC/C=C/c2ccccc2)nnc1-c1ccco1,90.6,5.0,109.5,95.7,-6.5,3.2
C/C(=N\Nc1nnc(C)c(=O)[nH]1)C(=O)O,.,-4.0,.,.,.,.

# Bioassay records as filed in PubChem BioAssay.
